Screens from PubChem.
In the library only some 4.6% were active in any assay of this set; here they are far more common.
FAS TE block = FAS thioesterase (human) inhibition | recombinant FAS-TE, OMFH fluorogenic substrate, fluorescence endpoint | AID 602261 | inhibition, % at 15 µM | 360,000 compounds, 0.67% hits;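 active means compounds whose normalised, plate-corrected inhibition of enzyme fluorescence in the single-dose primary screen is 50% or more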
UCH37 inh = blocks the human deubiquitinase UCH37; Q9Y5K5; purified proteasome/UCH37, Ub-AMC cleavage fluorescence; inhibition, % (test concentration not listed); 330,000 compounds, 0.33% hits;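 active means mean inhibition over replicate wells above about 20%, limit read from the data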
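Schedule: 30 min plus 25 min, room temperature / Material: human UCH37 within purified proteasomes / Technique: AMC fluorescence intensity at 355/460 nm / Buffer or medium: pH 7.4 Tris-HCl (50 mM) with ovalbumin, ATP-MgCl2, DTT / Controls: wells without proteasome as full block, compound-free enzyme plus substrate as uninhibited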
PfM18AAP inh-1 = PfM18AAP enzyme inhibition | recombinant PfM18AAP, H-Glu-NHMec fluorogenic cleavage | inhibition, % at 7.35 µM | 290,000 compounds, 1.2% hits;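 active means inhibition above the campaign mean inhibition over all tested compounds plus 3 SD, cut at about 28% in these data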
HDAC3 inh = human HDAC3 inhibition | O15379 | 320,000 compounds, 0.15% hits | inhibition, % at 8.3 µM | recombinant HDAC3, fluorogenic peptide/trypsin coupled, fluorescence | AID 2718; in the data active means inhibition above about 26%, passing the limit was not always enough; inconclusive means no clear call, values can overlap the other calls
ALR H2O2 inh = human ALR oxidase inhibition via reduced H2O2 | P55789 | purified ALR, DTT oxidation, H2O2 HRP-luminol luminescence | inhibition, % (test concentration not listed) | 290,000 compounds, 3.8% hits | AID 485317;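 active means mean replicate inhibition above about 79%, with every replicate also reaching it, limit read from the data; inconclusive means only one of the two criteria met; inactive means mean below limit and not every replicate reaching it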
Target sequence (P55789 whole entry, looked up): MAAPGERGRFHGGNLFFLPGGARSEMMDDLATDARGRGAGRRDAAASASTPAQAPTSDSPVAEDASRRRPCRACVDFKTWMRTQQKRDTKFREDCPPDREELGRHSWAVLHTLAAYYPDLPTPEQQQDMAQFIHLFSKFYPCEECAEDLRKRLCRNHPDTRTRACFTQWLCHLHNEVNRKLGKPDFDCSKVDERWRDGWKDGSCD
Rtt109 HAT inh = inhibitors of Candida albicans Rtt109/Vps75 histone acetyltransferase; 330,000 compounds, 0.16% hits; AID 540336; inhibition, % at 34.9 µM; purified Rtt109/Vps75, ThioGlo CoA-SH fluorescence, 4 h; Q5AAJ8;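 active means inhibition of at least 50% in every replicate; inconclusive means best replicate reaches 50% inhibition but some replicates fall short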
PfM18AAP inh-2 = PfM18AAP inhibition, confirmation; shares compounds with PfM18AAP inh-1; recombinant PfM18AAP, H-Glu-NHMec fluorogenic cleavage; inhibition, % at 7.35 µM; 2,400 compounds, 28% hits; AID 2170;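 active means mean inhibition over replicate wells above the hit cutoff set for the earlier primary screen, cut at about 29% in these data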
CTSL1 counter = counter-screen for PFM18AAP inhibitors: confirmation of human cathepsin L inhibitors. 2,400 tested, under 10 active. shares compounds with PfM18AAP inh-1. purified cathepsin L1, Z-Leu-Arg-MCA fluorescence. inhibition, % at 5.96 µM;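 active means average inhibition across replicates above the hit cutoff set in the earlier primary screen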
Target sequence (P07711 whole entry, looked up): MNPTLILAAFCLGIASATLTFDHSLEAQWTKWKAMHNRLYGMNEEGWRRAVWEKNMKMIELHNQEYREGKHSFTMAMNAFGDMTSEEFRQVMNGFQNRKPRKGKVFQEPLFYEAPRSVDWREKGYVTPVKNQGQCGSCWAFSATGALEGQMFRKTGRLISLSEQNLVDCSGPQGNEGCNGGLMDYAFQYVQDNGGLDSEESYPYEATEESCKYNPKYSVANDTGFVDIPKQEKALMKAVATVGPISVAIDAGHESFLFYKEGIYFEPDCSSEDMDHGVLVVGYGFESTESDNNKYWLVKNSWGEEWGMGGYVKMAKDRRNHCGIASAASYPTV
UCH37 reconfirm = UCH37 Ub-AMC cleavage inhibition, confirmed; shares compounds with UCH37 inh; inhibition, % at 20 µM; 480 compounds, 27% hits; Proteasome-bound UCH37, Ub-AMC cleavage fluorescence; AID 624100;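 active means average inhibition over replicates above about 50%, so the earlier screening hit is confirmed, limit read from the data; inactive means the rest, counted as false positives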;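 further: based on cleavage rate fitted by regression over a 30 min kinetic read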
Large screens that a line does not name were inactive (follow-up assays come after a bar, where shown).

O=C(Cc1ccccc1)OCC(=O)c1ccccc1	none
C=CCN1CCc2cccc3c2[C@H]1Cc1ccc(O)c(O)c1-3	PfM18AAP inh-1 62, ALR H2O2 inh 99 (no result: UCH37 inh) | PfM18AAP inh-2 56 | CTSL1 counter inactive
COC(=O)C(O)(c1c(C)[nH]n(-c2ccccc2)c1=O)C(F)(F)F (configuration not stated)	UCH37 inh 85 | UCH37 reconfirm 60
Cc1ccc(-n2nc(C)c3c2NC(=O)CSC3c2ccc3c(c2)OCO3)cc1 (configuration not stated)	PfM18AAP inh-1 35 | PfM18AAP inh-2 inactive | CTSL1 counter inactive
CCN(CC)c1ccc(/C=C2/C(=O)NC(=O)N(Cc3ccco3)C2=O)cc1	none
COc1cc(C(c2c(C)[nH]n(-c3ccccc3)c2=O)c2c(C)[nH]n(-c3ccccc3)c2=O)cc(OC)c1OC	UCH37 inh 53 | UCH37 reconfirm 94
Cc1c(N=Nc2c(O)[nH]c(=S)[nH]c2=O)c(=O)n(-c2ccccc2)n1C	UCH37 inh 30 | UCH37 reconfirm inactive
Cn1c(=O)[nH]c2nncnc2c1=O	UCH37 inh 30 (no result: PfM18AAP inh-1) | UCH37 reconfirm inactive
O=C(OCC(=O)c1ccc([N+](=O)[O-])cc1)/C(=C\c1ccc(Cl)cc1)NC(=O)c1ccccc1	PfM18AAP inh-1 40 (no result: Rtt109 HAT inh) | PfM18AAP inh-2 inactive | CTSL1 counter inactive
CCN(CC)CCN=Cc1c(O)n(CCC2=CCCCC2)c(=O)[nH]c1=O	none
COC(=O)c1nc(-c2ccc3c(n2)C(=O)C(N)=C(OC)C3=O)c(N)c(-c2ccc(OC)c(OC)c2O)c1C	UCH37 inh 69, PfM18AAP inh-1 32 | UCH37 reconfirm inactive
COC(=O)C1=C(c2ccc(OC(F)(F)F)cc2)C[C@@H]2CC[C@H]1N2C(=O)NC1CCCCC1	none (no result: PfM18AAP inh-1)
CC1=C[C@@H]2c3cccc4[nH]cc(c34)C[C@H]2N(C)C1	PfM18AAP inh-1 48 (no result: UCH37 inh) | PfM18AAP inh-2 inactive | CTSL1 counter inactive
CC(=O)CC(c1ccc2c(c1)OCO2)c1c(O)c2ccccc2oc1=O (configuration not stated)	none (no result: UCH37 inh, PfM18AAP inh-1, HDAC3 inh, ALR H2O2 inh, Rtt109 HAT inh)
Clc1ccc2sc(C3CCNCC3)nc2c1	none
CC(C)NC1C2CCC(CC2)C1(O)c1ccc(Cl)c(Cl)c1 (configuration not stated)	none (no result: UCH37 inh, PfM18AAP inh-1, HDAC3 inh, ALR H2O2 inh, Rtt109 HAT inh)
O=c1[nH]c(=O)n(-c2cccc(F)c2)c(O)c1/C=C1\C=Nc2ccccc21	PfM18AAP inh-1 34 | PfM18AAP inh-2 45 | CTSL1 counter inactive
COc1cc2c(cc1OC)-c1c(OC)c(OC)cc3c1C(C2)N(C)CC3 (configuration not stated)	UCH37 inh 28 | UCH37 reconfirm inactive
CC(C(=O)c1ccc(Cl)cc1Cl)n1cncn1 (configuration not stated)	PfM18AAP inh-1 65 | PfM18AAP inh-2 54 | CTSL1 counter inactive
O=C1NC(=S)NC(=O)C1=Cc1cccn1-c1ccc(O)cc1	PfM18AAP inh-1 34 (no result: HDAC3 inh, ALR H2O2 inh) | PfM18AAP inh-2 57 | CTSL1 counter inactive
CCS(=O)(=O)NCc1nnc2n1-c1ccc(Br)cc1C(c1ccccc1Cl)=NC2	none (no result: PfM18AAP inh-1)
Cc1cc(/C=C2\C(=O)NC(=O)N(c3ccc(Br)cc3)C2=O)c(C)n1-c1cc(C(=O)O)cc(C(=O)O)c1	PfM18AAP inh-1 35 (no result: UCH37 inh) | PfM18AAP inh-2 inactive | CTSL1 counter inactive
OC(CN1CCC(c2c[nH]c3ccccc23)CC1)C(F)(F)F (configuration not stated)	none (no result: ALR H2O2 inh)
CCN(CC)c1ccc(/C=C2\C(=O)NC(=S)N(C)C2=O)o1	UCH37 inh 26 | UCH37 reconfirm inactive
C=CCN1CC[C@]23c4c5ccc(O)c4O[C@H]2C(=O)CC[C@@]3(O)[C@H]1C5	none
O=c1[nH]c(=O)n(Cc2ccccc2)c(O)c1/C=N/NCCO	none (no result: Rtt109 HAT inh)
COc1ccc(N2C(=O)/C(=C/c3ccc(N(C)C)o3)C(=O)NC2=S)cc1	UCH37 inh 25 | UCH37 reconfirm inactive
Cc1cc(/C=C2\C(=O)NC(=O)N(c3cccc(F)c3)C2=O)c(C)n1-c1cc(C(=O)O)cc(C(=O)O)c1	ALR H2O2 inh inconclusive
O=c1[nH]c(=O)n(CCC2=CCCCC2)c(O)c1C=NCc1cccnc1	UCH37 inh 44 | UCH37 reconfirm inactive
CNC(=O)Oc1cccc2c1OC(C)(C)O2	none (no result: PfM18AAP inh-1, HDAC3 inh, ALR H2O2 inh)
Cc1cc(Cc2c(O)[nH]c(=S)[nH]c2=O)ccc1OC(C)C	none
CCn1nc(/C=C/c2ccccc2)nc2c(=O)n(C)c(=O)nc1-2	UCH37 inh 96 (no result: HDAC3 inh, ALR H2O2 inh) | UCH37 reconfirm 100
CCOc1cc2c(cc1OCC)-n1cccc1C(c1ccccc1F)NC2 (configuration not stated)	none
COC(=O)C1=C(c2ccccc2OCc2ccccc2)C[C@@H]2CC[C@H]1N2C(=O)NCc1ccc([N+](=O)[O-])cc1	none (no result: PfM18AAP inh-1)
CCN(CC)c1ccc(/C=C2\C(=O)NC(=S)N(c3ccc(OC)cc3OC)C2=O)o1	UCH37 inh 27 (no result: PfM18AAP inh-1) | UCH37 reconfirm inactive
COC(=O)C(O)(c1c[nH]c2ccccc12)C(F)(F)F (configuration not stated)	none
CN(C)CCN(C(=O)COc1ccc(Cl)cc1)c1nc2cc3c(cc2s1)OCO3	none
O=C(O)c1ccc(-n2c(O)c(/C=C3\C=Nc4ccccc43)c(=O)[nH]c2=O)cc1	PfM18AAP inh-1 48, ALR H2O2 inh 98 (no result: UCH37 inh) | PfM18AAP inh-2 53 | CTSL1 counter inactive
COC(=O)C1=C(c2ccc(OC(F)(F)F)cc2)C[C@@H]2CC[C@H]1N2C(=O)NCCOc1ccc(OC)cc1	UCH37 inh 49 (no result: PfM18AAP inh-1) | UCH37 reconfirm inactive
O=C1/C(=C\c2cc3c(cc2Br)OCO3)N2CCC1CC2	PfM18AAP inh-1 37 | PfM18AAP inh-2 inactive | CTSL1 counter inactive
COc1cccc(N2C(=O)/C(=C/c3ccc(C)o3)C(=O)NC2=S)c1	none
CCN(CC)c1ccc(C=C2C(=O)N(C)C(=S)N(C)C2=O)o1	none
COc1cc(CNCCc2ccc3c(c2)OCO3)cc(OC)c1OC	none (no result: HDAC3 inh, ALR H2O2 inh)
COC(=O)C1=C(c2ccc(OC(F)(F)F)cc2)C[C@@H]2CC[C@H]1N2C(=O)NCCNC(C)=O	none (no result: PfM18AAP inh-1)
COc1cc2[nH]c(=O)n(-c3ccccc3)c(=O)c2cc1OC	none
O=C1NC(=O)N(c2ccc3c(c2)OCO3)C(=O)/C1=C\c1ccsc1	PfM18AAP inh-1 33 (no result: Rtt109 HAT inh) | PfM18AAP inh-2 inactive | CTSL1 counter inactive
O=C1NC(=O)C(=Cc2ccc(N3CCOCC3)o2)C(=O)N1	UCH37 inh 27 | UCH37 reconfirm inactive
O=C1/C(=C/c2ccc3c(c2)OCO3)N2CCC1CC2	none
